Ten compounds from ChEMBL document CHEMBL3739324, “Characterization and Biological Evaluation of Diterpenoids from Casearia graveolens” (J Nat Prod, 2015) can be followed below.

In assay [1] the test system is PC-12. Kind of assay: Induction of neurite outgrowth in rat PC12 cells incubated for 96 hrs by phase contrast microscopy. It is filed as functional, cell-based. The method in brief: (§1)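 PC12 cells grown at 37 °C in DMEM with 5% FBS, 5% horse serum, penicillin/streptomycin, 5% CO2. Dissociated with 1 mM EGTA in PBS for 15 min, seeded at 3 × 10^4 cells/well on poly-L-lysine. After 24 h, switched to medium with 1% FBS, 1% HS, graded compound levels, with or without NGF (20 ng/mL; 100 ng/mL positive control), for 96 h.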

In assay [2] the test system is PC-12. As to the kind of experiment: Stimulation of NGF-mediated neurite outgrowth in rat PC12 cells incubated for 96 hrs by phase contrast microscopy. As to conditions: for EC50: PC-12, 96 h. Format: functional, cell-based. The method in brief: as §1

Calls of active or inactive are those of the source. No cut-off for these calls is given here.

By EC50 is commonly meant the concentration at which the effect is half-maximal. Read a low EC50 as higher potency in that assay. For the compound `C=CC(=C)CC[C@]1(C)[C@H](C)C[C@H](OC)[C@@]23C(=C[C@H](OC(=O)CCC)C[C@@H]12)[C@@H](OC(C)=O)O[C@H]3OC(C)=O`, in the assay on PC-12 [1], the result was inactive. The EC50 with PC-12 [2] is 28.7 µM.

Turning to `C=CC(=C)CC[C@]1(C)[C@H](C)C[C@H](OC)[C@@]23C(=C[C@H](O)C[C@@H]12)[C@@H](OC)O[C@H]3OC`, the result with PC-12 [1] was inactive. In the assay with PC-12 [2], this compound came in with an EC50 of 3.3 µM.

On to `C=CC(=C)CC[C@]1(C)[C@H](C)C[C@H](OC)[C@@]23C(=C[C@H](OC(=O)CC)C[C@@H]12)[C@@H](OC(=O)CCC)O[C@H]3OC(C)=O`, for which, in the assay with PC-12 [1], the outcome was inactive. In the assay on PC-12 [2], the EC50 is above 45 µM.

For the compound `C=CC(=C)CC[C@]1(C)[C@H](C)CC[C@@]23C(=C[C@H](OC(=O)CCC)C[C@@H]12)[C@@H](OC(=O)CCC)O[C@H]3OC(C)=O`, the outcome in the assay on PC-12 [2] was inactive.

As for `C=CC(=C)CC[C@]1(C)[C@H](C)C[C@H](OC)[C@@]23C(=C[C@H](OC(=O)CC)C[C@@H]12)[C@@H](OC)O[C@H]3OC(C)=O`, the outcome with PC-12 [1] was inactive. It took 4.4 µM to reach a half-maximal effect with PC-12 [2] (EC50).

In the case of `C=CC(=C)CC[C@]1(C)[C@H](C)CC[C@@]23[C@H](OC(C)=O)O[C@H](OC(=O)CCC)[C@@H]2CC(=O)C[C@@H]13`, the outcome with PC-12 [2] was inactive.

`C=CC(=C)CC[C@]1(C)[C@H](C)C[C@H](OC)[C@@]23C(=C[C@H](OC(=O)CCC)C[C@@H]12)[C@@H](OC)O[C@H]3OC(C)=O`: the outcome in the assay with PC-12 [1] was inactive. This compound also registered an EC50 in the assay with PC-12 [2] of 20.6 µM.

As for `C=CC(=C)CC[C@]1(C)[C@H](C)CC[C@@]23C(=C[C@H](OC(=O)CCC)C[C@@H]12)[C@@H](OC(C)=O)O[C@H]3OC(C)=O`, the result in the assay on PC-12 [2] was inactive.

For the compound `C=CC(=C)CC[C@]1(C)[C@H](C)CC[C@@]23C(=C[C@H](O)C[C@@H]12)[C@@H](OC(=O)CCC)O[C@H]3OC(C)=O`, the result in the assay on PC-12 [2] was inactive.

With `C=CC(=C)CC[C@]1(C)[C@H](C)CC[C@@]23C(=C[C@H](O)C[C@@H]12)[C@@H](OC)O[C@H]3OC(C)=O`, the outcome in the assay on PC-12 [2] was inactive.
